XBP1 UPR activ: activators of adaptive arm of unfolded protein response (XBP1). CHO-XBP1 luciferase reporter, IRE1-XBP1 UPR activation, luminescence; percent of tunicamycin response, DMSO as zero. activation, % at 20 µM. 330,000 compounds, 0.33% hits. AID 463104;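 active = versus positive control, 20 µM dose yields 30% or more activation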;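 note: 100% = tunicamycin at 10 µg/mL and 0% = DMSO only wells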
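Material: IRE1-XBP1 luciferase reporter CHO line / Quantity: one thousand reporter cells per well / Buffer or medium: F12 with 10% serum / Compound: 20 µM single concentration, DMSO 1% / Times: 6 h treatment, 37 °C / Detection: Steady-Glo luciferase glow luminescence, 10 min after reagent addition / Benchmarks: tunicamycin high, DMSO low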
PfM18AAP inh: blocks P. falciparum M18 aspartyl aminopeptidase; recombinant PfM18AAP, H-Glu-NHMec fluorogenic cleavage; inhibition, % at 7.35 µM; 290,000 compounds, 1.2% hits;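 active = inhibition above the campaign mean inhibition over all tested compounds plus 3 SD, cut at about 28% in these data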;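 note: 0% = plate median of test compound wells and 100% = 2 mM ZnCl2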
CHOP inh: CHOP inhibition in unfolded protein response; CHO-K1 CHOP-promoter luciferase, tunicamycin-induced, 15-18 h; inhibition, % at 10 µM; 220,000 compounds, 3.8% hits; AID 2732;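 active = compounds that reduced the stress-induced luciferase reporter signal by more than about 70% of percent inhibition, limit read from the data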;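 note: 0% = tunicamycin plus vehicle and 100% = wells without tunicamycin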
NS3 helicase inh: HCV NS3 helicase inhibition | NS3 helicase DNA unwinding, Cy5 molecular beacon fluorescence | inhibition, % at 10.9 µM | 290,000 compounds, 0.56% hits;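 active = inhibition above the mean of all tested compounds plus 3 SD, set per campaign, cut at about 35% in these data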;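 note: 0% = DMSO wells and 100% = thioflavine S control wells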
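System: Hepatitis C virus NS3 helicase domain fragment enzyme | Reagent: Annealed dual-labelled DNA beacon duplex, ATP-started | Compound dosing: 10.9 µM single point, 0.8% DMSO | Incubation: 1 h reaction at 25 °C, ATP-initiated | Technique: Cy5 fluorescence | Evaluation: Percent inhibition from t60/t0 fluorescence ratio | Benchmarks: Low DMSO, high thioflavine S at 110 µM | Replication: Singlicate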
p97 inhibitor: blocks human p97 ATPase activity; 220,000 compounds, 0.42% hits; recombinant p97 ATPase, Kinase-Glo ATP luminescence, 3 h; inhibition, % at 8 µM; P55072; in the data active = inhibition above about 15%;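 note: 0% = DMSO vehicle and 100% = wells lacking enzyme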
Target sequence (P55072 whole entry, looked up): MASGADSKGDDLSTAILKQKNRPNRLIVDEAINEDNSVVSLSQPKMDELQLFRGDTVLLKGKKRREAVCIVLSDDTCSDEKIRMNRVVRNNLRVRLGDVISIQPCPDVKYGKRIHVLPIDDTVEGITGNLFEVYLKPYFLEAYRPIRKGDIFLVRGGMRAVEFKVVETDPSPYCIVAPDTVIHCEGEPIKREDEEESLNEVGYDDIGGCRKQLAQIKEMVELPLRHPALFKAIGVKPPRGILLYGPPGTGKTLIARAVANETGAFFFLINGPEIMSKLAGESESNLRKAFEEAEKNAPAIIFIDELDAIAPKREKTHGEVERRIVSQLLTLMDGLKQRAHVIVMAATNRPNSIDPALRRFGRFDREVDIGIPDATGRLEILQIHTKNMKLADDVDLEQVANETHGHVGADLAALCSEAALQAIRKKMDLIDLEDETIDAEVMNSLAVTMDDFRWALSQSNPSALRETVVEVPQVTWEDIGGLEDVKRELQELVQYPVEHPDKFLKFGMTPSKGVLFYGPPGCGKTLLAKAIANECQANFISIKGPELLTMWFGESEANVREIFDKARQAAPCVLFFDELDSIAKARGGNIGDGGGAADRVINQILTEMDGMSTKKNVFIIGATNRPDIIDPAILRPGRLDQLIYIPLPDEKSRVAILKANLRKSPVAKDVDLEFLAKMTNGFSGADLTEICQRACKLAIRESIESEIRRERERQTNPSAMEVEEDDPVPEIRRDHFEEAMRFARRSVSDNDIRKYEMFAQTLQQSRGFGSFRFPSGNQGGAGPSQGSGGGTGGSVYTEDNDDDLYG
UPR CHOP act: activators of apoptotic arm of unfolded protein response (CHOP); 330,000 compounds, 0.34% hits; activation, % at 10 µM; CHO-CHOP luciferase reporter, UPR activation, luminescence; percent of tunicamycin response over DMSO baseline;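 active = at 10 µM dose, activation of 40% or more, normalized to positive control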;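 note: 100% = tunicamycin at 10 µg/mL and 0% = DMSO alone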
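Dosing – one dose, 10 µM in 0.5% DMSO · System – CHO-CHOP cells, stable luciferase reporter of PERK-eIF2a-CHOP signalling · Input – 500 cells/well · Control set – tunicamycin 10 µg/mL final as positive, DMSO-only wells as negative · Timing – 6 h compound treatment, 37 °C · Measure – % activation vs tunicamycin · Technique – luminescence read with Steady-Glo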
UPR CHOP confirm: confirmation of apoptotic unfolded protein response (CHOP) activators; activation, % at 10 µM; AID 463112; 1,000 compounds, 64% hits; shares compounds with UPR CHOP act; CHO-CHOP cells, CHOP-luciferase reporter luminescence; percent of tunicamycin response, DMSO as zero; in the data active = activation above about 33%;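 note: 0% = DMSO wells and 100% = tunicamycin 10 µg/mL wells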
Numbers without * were called inactive; · = no result shown. Compounds with a hit are over-represented: about 4.5% of the library has one in this group of screens.

SMILES | XBP1 UPR activ | PfM18AAP inh | CHOP inh | NS3 helicase inh | p97 inhibitor | UPR CHOP act | UPR CHOP confirm
CCc1cccc2c(C(=O)CCl)c[nH]c12 | 0 | -6 | -141 | 2 | 18* | 84* | 66*
ClC1=C(Cl)C(Cl)=C(Cl)C1=C/C=C/c1ccccc1 | 30 | 2 | 95* | -2 | 8 | 55* | 29
O=C(Nc1ccc(S(=O)(=O)N2CCOCC2)cc1)c1ccc([N+](=O)[O-])s1 | 4 | · | · | · | · | 68* | 4
Cc1ccc(NC(=O)CN2CCCC2c2cccn2C)c(Br)c1 (centres undefined) | 3 | · | · | · | · | 4 | ·
CCOc1cc(/C=N/NC(=O)C(N)=O)cc(Br)c1O | -2 | 3 | 22 | 9 | 4 | -2 | ·
C=CCc1ccccc1OCC(O)CN1CCN(C(=O)OCC)CC1 (centres undefined) | -1 | -3 | 56 | -5 | -9 | 0 | ·
O=C(N/N=C(\c1ccccc1)c1ccccn1)c1cccc([N+](=O)[O-])c1 | 2 | -1 | 48 | -7 | -4 | 136* | 319*
CCOc1ccc(-c2cc(C(=O)N/N=C(\C)c3cccnc3)c3ccccc3n2)c(OCC)c1 | 3 | -10 | · | -6 | · | 0 | ·
Cn1cc(/C=C2\SC(=O)NC2=S)c2ccccc21 | 17 | 13 | 40 | 17 | 11 | 51* | 67*
O=c1[nH]c2cc3c(cc2cc1C(c1nnnn1Cc1ccccc1)N1CCCc2ccccc21)OCO3 (centres undefined) | 12 | 6 | 25 | 3 | -4 | 265* | 2
COc1cccc(N=Cc2c(O)c3ccccc3oc2=O)c1 | 108* | 21 | · | 23 | · | 101* | 52*
COc1ccc(-c2nc(CCl)cs2)cc1OC | 6 | 4 | -37 | -6 | -1 | -3 | ·
O=C(c1cc(-c2ccc(Cl)cc2)n[nH]1)N1CCc2ccccc2C1 | 3 | 3 | · | 2 | · | -1 | ·
COc1cc(/C=C2\C(=O)ON=C2c2ccc(Cl)cc2)ccc1O | 0 | · | · | · | · | 180* | 143*
CC(C)Sc1cc(Cl)nc(NC(=O)Nc2ccccc2)n1 | 4 | -5 | · | 7 | · | 5 | ·
O=C(/C=C/c1ccc(O)c(O)c1)OCCc1ccccc1 | 6 | · | -17 | · | · | 52* | 145*
COc1ccc(NS(=O)(=O)c2cccc(C(=O)N3CCN(c4ccccc4O)CC3)c2)cc1 | -3 | · | · | · | · | 0 | ·
COc1cc(CNc2ccc3[nH]c(=O)[nH]c3c2)cc(Br)c1OCc1ccc(F)cc1 | 2 | -9 | · | -1 | · | 67* | 28
Cc1cc([N+](=O)[O-])nn1CC(=O)NCCCN1CCOCC1 | 2 | -4 | · | -1 | · | 2 | ·
CS(=O)(=O)c1ccc(S(=O)CC(=O)Oc2ccc(Cl)cc2)c([N+](=O)[O-])c1 (centres undefined) | -9 | 3 | 108* | -4 | 9 | 51* | 24
COc1cccc2sc(Nc3nnc(-c4cccs4)o3)nc12 | 5 | 4 | · | 11 | 7 | 55* | 60*
Cc1ccc(CCNC(=O)CN2C(=O)COc3ccc(S(=O)(=O)N4CCOCC4)cc32)cc1 | -2 | 1 | · | 2 | · | 0 | ·
CCOc1ccc2c(c1)C(=NNC(=O)c1ccncc1)c1cc(OCC)ccc1-2 | 5 | -5 | -5 | -18 | 5 | 50* | 43*
CCOc1ccc(N(CC(=O)N2CCCC2)S(=O)(=O)c2ccc(Cl)cc2)cc1 | -4 | 0 | · | -9 | · | -1 | ·
O=C1NCCCc2c1oc1cc(Br)c(O)c(Br)c21 | 0 | 7 | 66 | 1 | -3 | -1 | ·
CC(=O)NS(=O)(=O)c1ccc(NC(=S)NC(=O)C2CCC2)cc1 | -3 | 3 | · | 0 | · | 0 | ·
O=c1c2[nH]cnc2n(-c2cccc(Br)c2)c(=O)n1Cc1ccccc1 | -1 | 6 | · | 3 | · | 2 | ·
COc1ccccc1NC(=O)COC(=O)c1cc(C)oc1C | 3 | · | · | · | · | 2 | ·
COc1ccc(CCNC(=O)c2coc(=O)c(Br)c2)cc1 | -1 | 3 | · | 6 | · | 116* | 56*
Nc1c(N(Cc2ccco2)C(=O)COc2ccccc2F)c(=O)[nH]c(=O)n1Cc1ccccc1 | 0 | · | · | · | · | -2 | ·

Bioassay records as filed in PubChem BioAssay.
